From PubChem BioAssay
Shown are actives, neighbours in structure and some others; about 1.3% of the full set was active somewhere.
G6PDH CS = L. mesenteroides G6PDH inhibitors, counter-screen for G6PDH-coupled screening assays, biochemical, Leuconostoc mesenteroides enzyme; Purified L. mesenteroides G6PDH, diaphorase/resazurin coupled fluorescence, 45 min; inhibition, % at 5 µM; actives 0.12% (n = 200,000); glucose-6-phosphate dehydrogenase [Leuconostoc mesenteroides]; in the data active means inhibition above about 50%
PfG6PD inh = PfG6PD enzyme inhibitors, primary screen, biochemical, fluorescence intensity, uHTS; glucose-6-phosphate dehydrogenase-6-phosphogluconolactonase (Plasmodium falciparum 3D7); PfGluPho enzyme, NADPH resazurin-diaphorase fluorescence; inhibition, % at 20 µM; actives 0.78% (n = 350,000);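 active means inhibition reaching at least a set limit at 20 µM in the primary screen, cut at about 59% in these data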
HKDC1 inhibitor = HKDC1 hexokinase inhibitors, primary screen, biochemical, fluorescence, uHTS. recombinant HKDC1, G6PDH/diaphorase resazurin coupled fluorescence. inhibition, % at 20 µM. actives 0.16% (n = 340,000). AID 493160, 2011;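 active means inhibition above about 35% when tested at 20 µM, limit read from the data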
Target sequence (Q2TB90 whole entry, looked up): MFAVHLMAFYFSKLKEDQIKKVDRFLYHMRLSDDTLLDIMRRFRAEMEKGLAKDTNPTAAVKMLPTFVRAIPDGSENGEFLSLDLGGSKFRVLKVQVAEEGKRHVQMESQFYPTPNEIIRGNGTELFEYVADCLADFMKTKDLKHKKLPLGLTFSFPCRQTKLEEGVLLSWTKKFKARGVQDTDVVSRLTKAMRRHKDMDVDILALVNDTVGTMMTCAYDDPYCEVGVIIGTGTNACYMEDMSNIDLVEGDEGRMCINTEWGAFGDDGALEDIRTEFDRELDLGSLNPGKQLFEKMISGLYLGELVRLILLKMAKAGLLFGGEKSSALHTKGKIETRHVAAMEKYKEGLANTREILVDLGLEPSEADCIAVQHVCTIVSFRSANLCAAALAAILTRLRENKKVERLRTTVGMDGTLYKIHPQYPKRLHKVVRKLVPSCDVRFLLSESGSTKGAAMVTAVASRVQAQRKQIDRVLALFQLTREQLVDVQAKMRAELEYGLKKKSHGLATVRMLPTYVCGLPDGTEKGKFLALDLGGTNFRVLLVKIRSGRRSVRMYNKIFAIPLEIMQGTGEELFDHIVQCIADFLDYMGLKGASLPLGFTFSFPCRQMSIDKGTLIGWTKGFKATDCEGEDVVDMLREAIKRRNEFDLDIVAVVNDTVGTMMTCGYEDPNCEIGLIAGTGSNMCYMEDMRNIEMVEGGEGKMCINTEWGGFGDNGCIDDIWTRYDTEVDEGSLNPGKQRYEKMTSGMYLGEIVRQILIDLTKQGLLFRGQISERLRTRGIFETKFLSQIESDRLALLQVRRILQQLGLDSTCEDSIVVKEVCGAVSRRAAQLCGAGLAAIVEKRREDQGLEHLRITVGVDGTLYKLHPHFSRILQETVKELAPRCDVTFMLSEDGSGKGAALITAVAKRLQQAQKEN
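Assay system: in-house recombinant HK5 (HKDC1) enzyme. Input: HKDC1 at 5 µg/mL. Medium: Tris pH 8.0 buffer with MgCl2, Tween-20, BSA, BME. Dosing: single 20 µM dose. Schedule: 90 min reaction incubation at room temperature, dark. Signal: resazurin-to-resorufin fluorescence via G6PDH and diaphorase coupling, 525/613 nm. Controls: DMSO-enzyme wells negative, buffer-substituted wells positive.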
TbHK1 inh = Trypanosoma brucei hexokinase 1 inhibitors, primary screen, biochemical, G6PDH-coupled NADH absorbance, MLSCN library; hexokinase 1 [Trypanosoma brucei]; recombinant TbHK1, G6PDH-coupled NADH A340; inhibition, % at 10 µM; actives 0.11% (n = 220,000);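 active means inhibition of 50% or more in the single-dose primary screen; inactive means inhibition below 50%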
Diaph inh CS = diaphorase inhibitors and chemical oxidizers, primary screen, counter-screen for diaphorase-coupled primary assays, biochemical, uHTS, resorufin fluorescence; diaphorase resazurin-to-resorufin fluorescence, NADH, 16 min; bacterial (C. kluyveri) enzyme, not human; inhibition, % at 20 µM; actives 0.69% (n = 190,000);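 active means primary screen inhibition at 20 µM above a set limit, cut at about 50% in these data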
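System: Diaphorase enzyme from Clostridium kluyveri | Amount: Enzyme working solution with 0.14 U/mL diaphorase | Benchmarks: No-NADH positive control and DMSO neutral control | Signal: Fluorescence of resorufin formed from resazurin, Ex 544/Em 590 nm | Schedule: 16-min room-temperature incubation before reading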
Diaph act CS = compounds boosting diaphorase resazurin reduction – biochemical, uHTS, resorufin fluorescence, counter-screen for diaphorase-coupled primary assays, primary screen | Diaphorase/resazurin coupled assay, 16 min; hits give high values; 1 = vehicle wells, 0 = NADH-free wells | activation factor at 20 µM | actives 0.005% (n = 190,000);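 active means diaphorase activity raised at least twofold by the compound at 20 µM; inactive means activation factor below 2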
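Material: bacterial diaphorase enzyme (C. kluyveri); amount: enzyme 0.07 U/mL final; reagent: NADH substrate 0.114 mM plus resazurin dye 0.1 mM, final; doses: single compound dose of 20 µM, 1% DMSO final; timing: 16 min enzyme reaction, ambient temperature; measured by: fluorescence of resorufin, 544 nm excitation, 590 nm emission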
PfG6PD confirm = PfG6PD inhibitors, hit retest, confirmation, biochemical, fluorescence intensity, single concentration. shares compounds with PfG6PD inh. recombinant PfGluPho, NADPH-diaphorase-resazurin fluorescence. inhibition, % at 20 µM. actives 34% (n = 2,400). AID 504753, 2011;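 active means inhibition of at least 50% at 20 µM in any single replicate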
Diaph ctr 10uM = diaphorase inhibitors and chemical oxidizers, confirmation, counter-screen for P. falciparum G6PD inhibitor project, biochemical, fluorescence intensity, 10 µM NADPH; shares compounds with PfG6PD inh; diaphorase-coupled resazurin reduction, NADPH 10 uM; inhibition, % at 20 µM; actives 39% (n = 820);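 active means average inhibition reaching 50% or more with the compound at 20 µM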;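 further: resorufin red fluorescence formed as diaphorase reduces resazurin using NADPH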
Diaphorase 30uM = diaphorase inhibitors and chemical oxidizers, confirmation, counter-screen for P. falciparum G6PD inhibitor project, biochemical, fluorescence intensity, 30 µM NADPH; shares compounds with PfG6PD inh; Diaphorase/resazurin coupled assay, resorufin fluorescence; inhibition, % at 20 µM; actives 29% (n = 820);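 active means inhibition averaging 50% or more, tested at 20 µM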
Numbers stand for hits; – = inactive; · = no result given.

SMILES	G6PDH CS	PfG6PD inh	HKDC1 inhibitor	TbHK1 inh	Diaph inh CS	Diaph act CS	PfG6PD confirm	others
CCN(c1ccc(OC)cc1)S(=O)(=O)c1nnc(NC(=O)COc2ccccc2)s1	·	–	–	·	·	·	·
NC(=S)N/N=C/c1ccc(-c2cc(Cl)c(Cl)cc2Cl)o1	–	–	–	–	–	–	·
O=c1c2ccccc2[nH]c(=S)n1CCCN1CCOCC1	–	–	–	–	–	–	·
c1coc(-c2cnc3ccccc3n2)c1	·	–	·	·	·	·	·
Cc1sc(-c2ccccn2)nc1OC(=O)c1ccc(Cl)c(Cl)c1	–	–	–	–	–	–	·
Oc1c(CN2CCOCC2)cc(CN2CCOCC2)c(O)c1O	·	82.0	–	·	·	·	64.0	Diaph ctr 10uM=51.8;Diaphorase 30uM=54.6
CCN(CC)c1ccc(NC(=O)c2ccc(=O)[nH]c2)cc1S(=O)(=O)Nc1ccccc1OC	–	62	–	–	–	–	–
Cc1ccccc1-c1nc(C(=O)NCC2CCCO2)cc2c1[nH]c1ccccc12 (stereo not given)	·	59.7	–	·	·	·	–
O=S(=O)(c1cccs1)N1CN(Cc2ccco2)c2nc3ccccc3nc21	·	92.7	–	–	·	·	–
CCOC(=O)Cc1csc(NC(=O)CSc2nc(-c3ccccc3)c(C#N)c(=O)[nH]2)n1	–	–	–	–	–	–	·
CCN(C(=O)c1c(C)cc(=O)oc1C)c1ccc2c(c1)OCO2	–	–	–	–	–	–	·
CCOc1cc(/C=N/Nc2nnc(C)n2N)ccc1O	·	59.1	–	·	·	·	–
Cc1ccc(-c2nc3c(c(=O)c4ccccc4n3C)c(=O)n2-c2ccc(F)cc2)cc1	·	–	–	–	·	·	·
Cc1cccc(C(=O)Nc2scc(-c3ccc(Br)cc3)c2C(=O)O)c1	·	–	–	·	·	·	·
Cc1onc(C(=O)Nc2sc3c(c2C(N)=O)CCCC3)c1[N+](=O)[O-]	·	64	–	–	·	·	–
O=C(CC(=O)N/N=C/c1ccccc1)NCc1ccccc1	–	107.4	–	–	–	–	71.7	Diaph ctr 10uM=67.3;Diaphorase 30uM=67.2
CC(=O)Nc1ccccc1OCC(=O)c1cc(C)n(Cc2cccs2)c1C	–	–	–	–	–	–	·
O=C(CCCC(=O)Nc1ccc(Br)cc1)N/N=C/c1ccccc1	·	60.5	–	·	·	·	–
O=C(CCSCCC(=O)NN=Cc1cccc(Cl)c1)NN=Cc1cccc(Cl)c1	·	86.1	–	·	·	·	88.1	Diaph ctr 10uM=79.3;Diaphorase 30uM=66.3
COCC(=O)Nc1nnc(COc2ccc(Cl)cc2)s1	–	–	–	–	–	–	·
NC1=NC[C@@H](Cc2ccc(O)cc2)N1CCC12CC3CC(CC(C3)C1)C2	·	–	–	·	·	·	·
Cn1c(=O)[nH]c(=O)c2c1nc([N+](=O)[O-])n2Cc1ccccc1	·	86	–	–	·	·	88	Diaph ctr 10uM=–;Diaphorase 30uM=51
Nc1ccc(CNC(=O)OCC2c3ccccc3-c3ccccc32)cc1	·	116.7	–	·	·	·	73.7	Diaph ctr 10uM=65.0;Diaphorase 30uM=56.2
COC(=O)c1ccc(CNC(=O)C(Cc2ccccc2)NC(=O)c2ccccc2)cc1 (stereo not given)	·	–	·	·	·	·	·
CC(=O)Cc1cc(O)c2ccccc2c1OC(=O)c1ccccc1	–	66	–	–	–	–	–
SMILES	G6PDH CS	PfG6PD inh	HKDC1 inhibitor	TbHK1 inh	Diaph inh CS	Diaph act CS	PfG6PD confirm	others
CC(C)CSc1nc2c(c(=O)[nH]c(=O)n2C)n1CC(O)COc1cccc2ccccc12 (stereo not given)	–	64	–	–	–	–	–
CC(=O)Oc1ccc(-c2csc(Nc3ccc(S(N)(=O)=O)cc3)n2)cc1	–	62	–	–	·	·	–
CC(C)NC(=S)NNc1nc2ccccc2s1	–	74	–	–	–	–	–
O=[N+]([O-])c1ccc(N2CCN(S(=O)(=O)c3ccc4ccccc4c3)CC2)cc1NCC1CCCO1 (stereo not given)	–	–	–	–	–	–	·
COc1ccc(CC(=S)N2CCOCC2)cc1	–	66.0	–	–	–	–	–
CCCSC1=C(C#N)C(c2cc(OC)ccc2OC)CC(=O)N1 (stereo not given)	–	–	–	–	–	–	·
COC(=O)CCC(=O)OC1(C)C(=O)C=C2C=C(C3CC3)N(CCc3ccccn3)C=C2C1=O (stereo not given)	·	62.5	–	–	·	·	–
Cc1cc(OC(C)C(=O)NCCCn2ccnc2)c2c(C)c(C)c(=O)oc2c1 (stereo not given)	·	–	–	·	·	·	·
CCOC(=O)c1ccc(S(=O)(=O)Nc2cc(S(=O)(=O)N3CCOCC3)ccc2O)cc1	·	60	–	·	·	·	–
COC(=O)c1cc2c(n1S(=O)(=O)c1ccc(C)cc1)C(=O)C(=O)c1[nH]cc(C(=O)OCc3ccccc3)c1-2	·	77.5	–	·	·	·	50.5	Diaph ctr 10uM=–;Diaphorase 30uM=–
Cc1ccc(S(=O)(=O)C2C(=O)N(C)C3(C)CC2c2ccccc2O3)cc1 (stereo not given)	–	–	–	–	–	–	·
Cc1ccc(S(=O)(=O)NC(CC(C)C)C(=O)Nc2nccs2)cc1 (stereo not given)	–	–	–	–	–	–	·
CCCCCCN[C@H]1CCC2C3CC=C4C[C@@H](O)CC[C@]4(C)C3CC[C@@]21C (stereo not given in full)	·	–	–	·	·	·	·
Oc1cccc(C=Nc2cccc3ccccc23)c1O	·	–	–	·	·	·	·
N=C1/C(=C/c2cccn2CCOc2ccccc2)C(=O)N=C2SC=C(c3ccccc3)N12	–	65	–	–	–	–	–
O=C(CCC(=O)Nc1ccccc1Cl)N/N=C/c1ccccc1	–	104.6	–	–	–	–	81.0	Diaph ctr 10uM=69.0;Diaphorase 30uM=–
CCn1c(SCc2nc3ccccc3[nH]2)nnc1-c1cnccn1	–	66.8	–	–	–	–	–
